In publication PMC6482435 (Biochemistry, 2019):
Each block holds one compound with its values, some of them ahead of it.

What was measured:
Experiment in all cases: Yeast-based OR sensor, GFP dose-response
Assay type in all cases: cell-based
[1] = molecular target: T1, OR2A7 (Homo sapiens, UniProt Q96R45); conditions: for OR-dependent activation, conclusion in words: OR2A7 vs no OR control; for EC50: GFP expression, 4 h, 0-1000 μM chemical, 1% DMSO
T1 sequence (Q96R45 1-310): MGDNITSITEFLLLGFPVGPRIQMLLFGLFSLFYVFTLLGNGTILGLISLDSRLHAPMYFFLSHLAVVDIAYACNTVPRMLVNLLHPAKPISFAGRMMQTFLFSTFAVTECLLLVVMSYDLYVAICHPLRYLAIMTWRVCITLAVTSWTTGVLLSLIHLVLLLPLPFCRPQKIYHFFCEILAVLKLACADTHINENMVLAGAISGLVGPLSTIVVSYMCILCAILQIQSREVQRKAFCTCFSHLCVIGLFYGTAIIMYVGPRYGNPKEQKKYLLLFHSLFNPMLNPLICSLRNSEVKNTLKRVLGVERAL
How it was run: (§1)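 Yeast-codon-optimized human OR in S. cerevisiae PPY140 (Δfar1 Δste2 Δsst2) with PFIG1-eGFP reporter. Cells pre-grown 18 h at 15 °C in SD(HL–), exposed to test compound 0–1000 μM final, 1% DMSO, 4 h at 30 °C. Flow-cytometric geometric mean GFP, 10000 cells; triplicate; two-tailed t test vs DMSO; empty-vector strain run same day; EC50 from dose-response fit.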

[2] = molecular target: T2, OR2T4 (Homo sapiens, UniProt Q8NH00); conditions: for OR-dependent activation, conclusion in words: OR2T4 vs no OR control; for increase in the signal after activation: OR2T4, dose-response curve, compared to DMSO control; for EC50: GFP expression, 4 h, 0-1000 μM chemical, 1% DMSO; for increase in percent GFP expression compared to the no receptor control: OR2T4 vs empty-vector control strain
T2 sequence (Q8NH00 1-348): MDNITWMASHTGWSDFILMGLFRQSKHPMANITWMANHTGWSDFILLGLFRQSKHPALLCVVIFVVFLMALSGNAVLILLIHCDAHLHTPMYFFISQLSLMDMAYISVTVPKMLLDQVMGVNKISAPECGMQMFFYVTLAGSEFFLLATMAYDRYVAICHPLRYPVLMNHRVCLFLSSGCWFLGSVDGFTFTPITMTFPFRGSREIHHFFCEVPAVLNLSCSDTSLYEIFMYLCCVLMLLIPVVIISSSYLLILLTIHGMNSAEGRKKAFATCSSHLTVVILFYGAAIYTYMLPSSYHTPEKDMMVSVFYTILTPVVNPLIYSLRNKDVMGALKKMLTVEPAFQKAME
How it was run: as §1

[3] = molecular target: T3, OR51B5 (Homo sapiens, UniProt Q9H339); conditions: for increase in the signal after activation: OR51B5, dose-response curve, compared to DMSO control
T3 sequence (Q9H339 1-312): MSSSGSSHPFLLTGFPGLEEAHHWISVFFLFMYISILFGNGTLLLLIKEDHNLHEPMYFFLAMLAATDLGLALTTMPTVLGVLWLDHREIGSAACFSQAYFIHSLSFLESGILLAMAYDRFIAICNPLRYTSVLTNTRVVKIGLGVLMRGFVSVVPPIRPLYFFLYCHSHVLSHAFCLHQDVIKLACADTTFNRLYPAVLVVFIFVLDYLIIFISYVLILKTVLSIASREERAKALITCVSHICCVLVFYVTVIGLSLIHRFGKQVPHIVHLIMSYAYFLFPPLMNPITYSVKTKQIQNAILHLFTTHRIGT
How it was run: as §1

[4] = molecular target: T4, OR2L13 (Homo sapiens, UniProt Q8N349); conditions: OR2L13, dose-response curve, compared to DMSO control
T4 sequence (Q8N349 1-312): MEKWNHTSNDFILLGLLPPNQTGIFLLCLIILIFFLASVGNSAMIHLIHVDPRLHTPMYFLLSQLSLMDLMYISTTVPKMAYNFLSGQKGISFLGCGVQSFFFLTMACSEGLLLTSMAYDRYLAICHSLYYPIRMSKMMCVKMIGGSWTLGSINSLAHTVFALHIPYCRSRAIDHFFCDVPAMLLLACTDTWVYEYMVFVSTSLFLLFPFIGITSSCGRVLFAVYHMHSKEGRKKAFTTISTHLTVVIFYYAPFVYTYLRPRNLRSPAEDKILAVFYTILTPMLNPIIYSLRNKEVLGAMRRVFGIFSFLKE
How it was run: as §1

[5] = molecular target: T5, OR2A42 (Homo sapiens, UniProt Q8NGT9)
T5 sequence (Q8NGT9 1-310): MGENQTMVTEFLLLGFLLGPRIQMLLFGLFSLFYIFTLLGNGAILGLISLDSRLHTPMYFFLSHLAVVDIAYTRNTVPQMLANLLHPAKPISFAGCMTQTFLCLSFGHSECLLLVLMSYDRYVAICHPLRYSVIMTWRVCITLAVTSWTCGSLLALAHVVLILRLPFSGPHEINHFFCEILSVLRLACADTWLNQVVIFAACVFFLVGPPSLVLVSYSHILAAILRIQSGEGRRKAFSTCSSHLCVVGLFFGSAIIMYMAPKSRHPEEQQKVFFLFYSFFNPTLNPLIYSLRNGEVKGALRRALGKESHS
How it was run: as §1

[6] = molecular target: T6, OR2W3 (Homo sapiens, UniProt Q7Z3T1)
T6 sequence (Q7Z3T1 1-314): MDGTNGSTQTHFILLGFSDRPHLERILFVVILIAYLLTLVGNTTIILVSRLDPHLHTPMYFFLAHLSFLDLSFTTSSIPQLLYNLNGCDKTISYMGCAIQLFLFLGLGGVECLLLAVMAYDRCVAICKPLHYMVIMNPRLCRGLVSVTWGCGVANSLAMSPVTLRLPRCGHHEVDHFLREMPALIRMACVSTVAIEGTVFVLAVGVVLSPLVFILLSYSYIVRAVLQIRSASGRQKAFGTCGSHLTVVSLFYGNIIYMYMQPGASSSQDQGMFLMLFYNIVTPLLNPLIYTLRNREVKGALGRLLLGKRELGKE
How it was run: as §1

[7] = molecular target: T7, OR10S1 (Homo sapiens, UniProt Q8NGN2)
T7 sequence (Q8NGN2 1-331): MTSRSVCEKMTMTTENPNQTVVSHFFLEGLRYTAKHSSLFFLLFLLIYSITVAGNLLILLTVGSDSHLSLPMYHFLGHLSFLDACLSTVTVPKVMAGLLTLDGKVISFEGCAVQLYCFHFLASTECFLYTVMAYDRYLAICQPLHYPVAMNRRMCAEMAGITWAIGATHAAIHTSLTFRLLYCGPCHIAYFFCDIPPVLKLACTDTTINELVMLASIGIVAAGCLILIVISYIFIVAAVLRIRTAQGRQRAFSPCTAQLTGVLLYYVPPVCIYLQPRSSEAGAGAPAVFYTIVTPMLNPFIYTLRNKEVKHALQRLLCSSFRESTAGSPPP
How it was run: as §1

Structure (SMILES): CCCCCCCCCCCCO [dodecanol, 1-dodecanol]
increase in the signal after activation [4]: > 2 fold

Structure (SMILES): CC(C)=CCC/C(C)=C\CO [nerol]
signal after activation (in words) ([6]; OR2W3, dose-response curve, Figure S1): did not result in a significant increase in the signal after activation

Structure (SMILES): CCCCCCCCC=O [nonanal]
increase in the signal after activation ([7]; OR10S1, dose-response curve, compared to DMSO control): > 2 fold
OR-dependent activation, conclusion in words ([7]; OR10S1 vs no OR control): the no OR control shows a similar increase in GFP expression

Structure (SMILES): CCCCCCCCCCC=O [undecanal]
increase in the signal after activation [2]: > 2 fold
increase in percent GFP expression compared to the no receptor control [2]: 2.3 fold
OR-dependent activation, conclusion in words [2]: confirmed ligand
increase in the signal after activation [4]: > 2 fold

Next, values leading:

OR-dependent activation, conclusion in words [1]: not OR dependent
OR-dependent activation, conclusion in words [2]: not OR dependent
Structure (SMILES): CC(C)(C)c1ccccc1 [TBB, tert-butylbenzene]

increase in the signal after activation [3]: > 2 fold
Structure (SMILES): CCCCCCCCCCCC(=O)O [dodecanoic, lauric acid]

EC50 ([1]; OR2A7 yeast sensor): do not fit a dose–response curve
increase in the signal after activation [2]: > 2 fold
OR-dependent activation, conclusion in words [2]: not a ligand
EC50 ([2]; OR2T4 yeast sensor): could not be fitted
EC50 ([3]; EC50, OR51B5 yeast sensor, GFP expression, 4 h, 0-1000 μM chemical, 1% DMSO): 181 µM
increase in the signal after activation [3]: > 2 fold
OR-dependent activation, conclusion in words ([3]; OR51B5, on/off behavior of the response): nonspecifically activates GFP expression
increase in percent GFP expression compared to the no receptor control ([3]; OR51B5 vs empty-vector control strain): 3 fold
increase in the signal after activation ([5]; OR2A42, dose-response curve, compared to DMSO control): 2 fold
OR-dependent activation, conclusion in words ([5]; OR2A42 vs no OR control): not a ligand
EC50 (fit to dose-response equation) ([5]; OR2A42 yeast sensor, GFP expression): could not be fitted
EC50 (fit to dose-response curve) ([6]; OR2W3 yeast sensor, GFP expression, Figure S6): do not fit a dose–response curve
Structure (SMILES): CC(C)=CCC/C(C)=C/CC/C(C)=C/CO [farnesol]

EC50 ([1]; EC50, OR2A7 yeast sensor): 412 µM
increase in the signal after activation ([1]; OR2A7, dose-response curve, compared to DMSO control): > 2 fold
increase in percent GFP expression compared to the no receptor control ([1]; OR2A7 vs empty-vector control strain): 2.3 fold
OR-dependent activation, conclusion in words [1]: confirmed ligand
EC50 ([2]; EC50, OR2T4 yeast sensor): 659 µM
increase in the signal after activation [2]: > 2 fold
maximal level of GFP expression of OR2T4, higher than that of OR2A7 ([2]; OR2T4 relative to OR2A7): 63%
increase in percent GFP expression compared to the no receptor control [2]: 3 fold
OR-dependent activation, conclusion in words [2]: confirmed ligand
Structure (SMILES): CC1=CCC2CC1C2(C)C (stereo not drawn) [α-pinene, alpha-pinene]

weaker response than with α-pinene ([1]; OR2A7, response relative to α-pinene): 18%
Structure (SMILES): C=C1CCC2CC1C2(C)C (stereo not drawn) [β-pinene, beta-pinene]
